From ChEMBL document CHEMBL1148910, “A coumarin from Mallotus resinosus that mediates DNA cleavage” (J Nat Prod, 2004) come the findings set out here.

Assay [1] concerns Escherichia coli. Description: Induction of strand scission in pBR322 DNA assessed as conversion from supercoiled form to nicked form at 1000 uM after 60 mins by agarose gel electrophoresis in absence of Cu2+. The essentials: (§1)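 No Cu2+ was added. Supercoiled pBR322 DNA (500 ng) was incubated with test compound (in DMSO, final ≤5%) in 25 µL of 10 mM Tris-HCl, pH 8.0, at 37 °C for 60 min, with DNA alone as the blank. Products were separated on a 1.0% agarose gel with ethidium bromide in TBE at 110-120 V for 2-3 h and photographed under UV. Read-out was % nicked (form II) DNA.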

Assay [2] has as its system Escherichia coli. Description: Induction of strand scission in pBR322 DNA assessed as conversion from supercoiled form to nicked form at 500 uM after 60 mins by agarose gel electrophoresis in presence of Cu2+. The essentials: (§2)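 Supercoiled pBR322 plasmid DNA (500 ng) was incubated with 20 µM Cu2+ and test compound (in DMSO, final ≤5%) in 25 µL of 10 mM Tris-HCl, pH 8.0, at 37 °C for 60 min. Controls were DNA alone and DNA + Cu2+. Products were run on a 1.0% agarose gel with 0.7 µg/mL ethidium bromide in TBE, pH 8.3, at 110-120 V for 2-3 h, then imaged under UV. Read-out was % form II (nicked) DNA.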

The test system of assay [3] is Escherichia coli. Description: Induction of strand scission in pBR322 DNA assessed as conversion from supercoiled form to nicked form at 250 uM after 60 mins by agarose gel electrophoresis in presence of Cu2+. The essentials:
as §2

In assay [4] the test system is Escherichia coli. As to the kind of experiment: Induction of strand scission in supercoiled pBR322 DNA by agarose gel electrophoresis in presence of Cu2+. The essentials:
as §2

Assay [5] relates to Escherichia coli. As to the kind of experiment: Induction of strand scission in supercoiled pBR322 DNA by agarose gel electrophoresis in presence of Fe2+.
Assay [6] relates to Escherichia coli. As to the kind of experiment: Induction of strand scission in supercoiled pBR322 DNA by agarose gel electrophoresis in presence of Cu2+ and alkali.
In assay [7] the test system is Escherichia coli. Description: Induction of strand scission in pBR322 DNA assessed as conversion from supercoiled form to nicked form at 1000 uM after 60 mins by agarose gel electrophoresis in presence of Cu2+. The essentials:
as §2

In assay [8] the test system is Escherichia coli. As to the kind of experiment: Induction of strand scission in supercoiled pBR322 DNA by agarose gel electrophoresis in absence of added metal ion.
In assay [9] the test system is Escherichia coli. As to the kind of experiment: Induction of strand scission in pBR322 DNA assessed as conversion from supercoiled form to nicked form at 100 uM after 60 mins by agarose gel electrophoresis in presence of Cu2+. The essentials: as §2
In assay [10] the test system is Escherichia coli. As to the kind of experiment: Induction of strand scission in pBR322 DNA assessed as conversion from supercoiled form to nicked form at 50 uM after 60 mins by agarose gel electrophoresis in presence of Cu2+. The essentials: as §2
The test system of assay [11] is Escherichia coli. Description: Induction of strand scission in pBR322 DNA assessed as conversion from supercoiled form to nicked form at 250 uM after 60 mins by agarose gel electrophoresis in absence of Cu2+. The essentials: as §1

Activity calls are given as the source filed them. No cut-off for these calls is given here.

Take `COc1cc2ccc(=O)oc2cc1O`: the Activity with Escherichia coli [1] was 3%; in the assay on Escherichia coli [2], 22%; with Escherichia coli [3], 15%; in the assay on Escherichia coli [4], “Dose-dependent effect”; in the assay on Escherichia coli [7], 36%. Further, the result in the assay with Escherichia coli [5], with Escherichia coli [6] and with Escherichia coli [8] was inactive.
In the case of `COc1cc2oc(=O)ccc2cc1O`, the Activity in the assay with Escherichia coli [1] is 2%; in the assay with Escherichia coli [2], 26%; with Escherichia coli [3], 14%; with Escherichia coli [4], “Dose-dependent effect”; in the assay on Escherichia coli [7], 42%. Besides, the result with Escherichia coli [5] and with Escherichia coli [8] was inactive.
As to `O=c1ccc2cc(O)c(O)cc2o1`, the Activity with Escherichia coli [3] was 76%; in the assay on Escherichia coli [9] it was 64%; in the assay with Escherichia coli [10], 55%; in the assay with Escherichia coli [4] it was “Dose-dependent effect”; with Escherichia coli [11], 2%. The result in the assay on Escherichia coli [5] and in the assay on Escherichia coli [8] was inactive.
